{
  "source": "ChEMBL document CHEMBL1134845",
  "about": "“Syntheses and biological activities of a novel group of steroidal derived inhibitors for human Cdc25A protein phosphatase” (J Med Chem, 2001)",
  "key": {"[1]": {"test": "Inhibitory activity against PSPTase", "outline": "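Human GST-Cdc25A fusion protein, with each batch calibrated for linear dephosphorylation of fluorescein diphosphate over 20 min. Run 15 min at 25 °C in the dark and stopped with sodium orthovanadate. Fluorescein monophosphate read at ex 485/em 530 nm. IC50 from at least two independent determinations, each in triplicate; variation from the mean within ±20%.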"}, "[2]": {"biological_target": "T1, M-phase inducer phosphatase 1 (Homo sapiens, UniProt P30304)", "T1 sequence (P30304 whole entry)": "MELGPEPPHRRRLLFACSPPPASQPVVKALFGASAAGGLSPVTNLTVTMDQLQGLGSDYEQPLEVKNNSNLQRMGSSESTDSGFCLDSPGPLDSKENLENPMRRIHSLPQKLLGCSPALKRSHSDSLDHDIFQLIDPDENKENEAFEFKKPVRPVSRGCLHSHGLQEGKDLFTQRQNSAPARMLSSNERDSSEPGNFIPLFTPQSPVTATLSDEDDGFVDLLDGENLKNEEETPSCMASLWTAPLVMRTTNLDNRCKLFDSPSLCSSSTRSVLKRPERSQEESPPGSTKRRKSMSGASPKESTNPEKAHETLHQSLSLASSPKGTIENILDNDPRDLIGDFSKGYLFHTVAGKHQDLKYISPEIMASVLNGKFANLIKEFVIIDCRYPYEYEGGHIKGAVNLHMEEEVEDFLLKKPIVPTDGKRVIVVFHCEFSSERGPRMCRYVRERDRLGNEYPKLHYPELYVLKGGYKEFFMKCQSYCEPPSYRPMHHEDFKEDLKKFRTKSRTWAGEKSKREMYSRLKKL", "test": "Inhibitory activity tested against cell division cycle 25A (assay using p-nitrophenyl phosphate (pNPP) as substrate)"}, "UO-31": {"test_system": "UO-31", "test": "Growth inhibitory activity was determined against UO-31 cancer cell line of Renal cancer", "type": "functional", "settings": "Homo sapiens", "outline": "(§1)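 NCI 60 human tumour cell line screen run at the National Cancer Institute. Cell growth and viability read with the protein stain sulforhodamine B, which binds basic amino acids of cells left attached after washing. […] MG MID is the mean GI50 calculated over all panels.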"}, "T47D": {"test_system": "T47D", "test": "Growth inhibitory activity was determined against T-47D cancer cell line of Breast cancer", "type": "functional, Homo sapiens", "settings": "Homo sapiens, T47D", "outline": "as §1"}, "A549": {"test_system": "A549", "test": "Growth inhibitory activity was determined against A549/ATCC cancer cell line of non-small cell lung cancer", "type": "functional, Homo sapiens", "settings": "Homo sapiens, A549", "outline": "as §1"}, "LOX IMVI": {"test_system": "LOX IMVI", "test": "Growth inhibitory activity was determined against LOX IMVI cancer cell line of melanoma", "type": "functional, Homo sapiens", "settings": "Homo sapiens, LOX IMVI", "outline": "as §1"}, "SF-539": {"test_system": "SF-539", "test": "Growth inhibitory activity was determined against SF-539 cancer cell line of CNS cancer", "type": "functional", "settings": "Homo sapiens", "outline": "as §1"}, "NCI-H23": {"test_system": "NCI-H23", "test": "Growth inhibitory activity was determined against NCI-H23 cancer cell line of non-small cell lung cancer", "type": "functional, Homo sapiens", "settings": "Homo sapiens, NCI-H23", "outline": "as §1"}, "[3]": {"biological_target": "T1, M-phase inducer phosphatase 1", "test": "Inhibitory activity tested against cell division cycle 25A (assay using fluorescein diphosphate (FDP) as substrate)", "outline": "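Recombinant human GST-Cdc25A fusion protein, each batch calibrated so that FDP was dephosphorylated linearly over 20 min. Fluorescein diphosphate was the substrate. Reactions ran 15 min at 25 °C in the dark and were stopped with sodium orthovanadate. IC50 came from at least two independent runs, each in triplicate.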"}, "SF-268": {"test_system": "SF-268", "test": "Growth inhibitory activity was determined against SF-268 cancer cell line of CNS cancer", "type": "functional", "settings": "Homo sapiens", "outline": "as §1"}, "U-251": {"test_system": "U-251", "test": "Growth inhibitory activity was determined against U-251 cancer cell line of CNS cancer", "type": "functional", "settings": "Homo sapiens", "outline": "as §1"}, "COLO 205": {"test_system": "COLO 205", "test": "Growth inhibitory activity was determined against COLO 205 cancer cell line colon cancer", "type": "functional, Homo sapiens", "settings": "Homo sapiens, COLO 205", "outline": "as §1"}, "NCI-H522": {"test_system": "NCI-H522", "test": "Growth inhibitory activity was determined against NCI-H522 cancer cell line of non-small cell lung cancer", "type": "functional", "settings": "Homo sapiens", "outline": "as §1"}, "HCC 2998": {"test_system": "HCC 2998", "test": "Growth inhibitory activity was determined against HCC2998 cancer cell line colon cancer", "type": "functional, Homo sapiens", "settings": "Homo sapiens, HCC 2998", "outline": "as §1"}, "PC-3": {"test_system": "PC-3", "test": "Growth inhibitory activity was determined against PC-3 cancer cell line of Prostate cancer", "type": "functional", "settings": "Homo sapiens", "outline": "as §1"}, "BT-549 (Homo sapiens)": {"test_system": "BT-549 (Homo sapiens)", "test": "Growth inhibitory activity was determined against BT-549 cancer cell line of Breast cancer", "settings": "Homo sapiens, BT-549"}, "OVCAR-3": {"test_system": "OVCAR-3", "test": "Growth inhibitory activity was determined against OVCAR-3 cancer cell line of Ovarian cancer", "type": "functional", "settings": "Homo sapiens", "outline": "as §1"}, "786-0": {"test_system": "786-0", "test": "Growth inhibitory activity was determined against 786-0 cancer cell line of Renal cancer", "type": "functional", "settings": "Homo sapiens", "outline": "as §1"}, "SK-MEL-5": {"test_system": "SK-MEL-5", "test": "Growth inhibitory activity was determined against SK-MEL-5 cancer cell line of melanom", "type": "functional", "settings": "Homo sapiens", "outline": "as §1"}, "OVCAR-8": {"test_system": "OVCAR-8", "test": "Growth inhibitory activity was determined against OVCAR-8 cancer cell line of Ovarian cancer", "type": "functional", "settings": "Homo sapiens", "outline": "as §1"}, "SN12C": {"test_system": "SN12C", "test": "Growth inhibitory activity was determined against SN12C cancer cell line of Renal cancer", "type": "functional", "settings": "Homo sapiens", "outline": "as §1"}, "NCI/ADR-RES": {"test_system": "NCI/ADR-RES", "test": "Growth inhibitory activity was determined against NCI/ADR-RES cancer cell line of Breast cancer", "type": "functional, Homo sapiens", "settings": "Homo sapiens, NCI/ADR-RES", "outline": "as §1"}, "HT-29": {"test_system": "HT-29", "test": "Growth inhibitory activity was determined against HT-29 cancer cell line colon cancer", "type": "functional, Homo sapiens", "settings": "Homo sapiens, HT-29", "outline": "as §1"}},
  "data": [
    {"smiles": "C=C1[C@@H](O)[C@@H]2O[C@]3(CC[C@H](/C=C/[C@@H](C)[C@@H]4CC(C)=C[C@@]5(O[C@H](C[C@@](C)(O)C(=O)O)CC[C@H]5O)O4)O3)CC[C@H]2O[C@@H]1[C@@H](O)C[C@H](C)[C@H]1O[C@@]2(CCCCO2)CC[C@H]1C", "note": "[OKADAIC ACID]", "values": [
      {"measurement": "IC50", "setting": "[1]", "result": 0.049, "unit": "µM"}
    ]},
    {"smiles": "CC1=CC[C@H]2C(C)(C)CCC[C@]2(C)[C@H]1C(C)[C@H](OS(=O)(=O)O)[C@H](C)CCCc1ccoc1", "note": "(stereo partly drawn)", "values": [
      {"measurement": "IC50", "setting": "[2]", "result": 7.8, "unit": "µM"}
    ]},
    {"smiles": "CC(C)CCC[C@@H](C)[C@H]1CC[C@H]2[C@H](CC(=O)O)[C@@H]([C@@]3(C)CCCCC3=O)CC[C@]12C", "values": [
      {"measurement": "GI50", "setting": "UO-31", "result": "> 25", "unit": "µM"},
      {"measurement": "GI50", "setting": "T47D", "result": 16.9, "unit": "µM"},
      {"measurement": "GI50", "setting": "A549", "result": 10.8, "unit": "µM"},
      {"measurement": "GI50", "setting": "LOX IMVI", "result": 16.7, "unit": "µM"},
      {"measurement": "GI50", "setting": "SF-539", "result": "> 25", "unit": "µM"},
      {"measurement": "GI50", "setting": "NCI-H23", "result": 19, "unit": "µM"},
      {"measurement": "IC50", "setting": "[3]", "result": 5.9, "unit": "µM"},
      {"measurement": "GI50", "setting": "SF-268", "result": "> 25", "unit": "µM"},
      {"measurement": "GI50", "setting": "U-251", "result": 14, "unit": "µM"},
      {"measurement": "GI50", "setting": "COLO 205", "result": "> 25", "unit": "µM"},
      {"measurement": "GI50", "setting": "NCI-H522", "result": "> 25", "unit": "µM"},
      {"measurement": "GI50", "setting": "HCC 2998", "result": 18.8, "unit": "µM"},
      {"measurement": "GI50", "setting": "PC-3", "result": 16, "unit": "µM"},
      {"measurement": "GI50", "setting": "BT-549 (Homo sapiens)", "result": 13, "unit": "µM"},
      {"measurement": "GI50", "setting": "OVCAR-3", "result": "> 25", "unit": "µM"},
      {"measurement": "GI50", "setting": "786-0", "result": 18.5, "unit": "µM"},
      {"measurement": "GI50", "setting": "SK-MEL-5", "result": "> 25", "unit": "µM"},
      {"measurement": "GI50", "setting": "OVCAR-8", "result": 13.5, "unit": "µM"},
      {"measurement": "GI50", "setting": "SN12C", "result": 13.4, "unit": "µM"},
      {"measurement": "GI50", "setting": "NCI/ADR-RES", "result": 14.6, "unit": "µM"},
      {"measurement": "GI50", "setting": "HT-29", "result": 15.7, "unit": "µM"}
    ]}
  ]
}
